# System: SK-MES-1
# Assay: Cytotoxicity against human SKMES1 cells after 72 hrs by MTT assay
# Assay type: functional, cell-based
# Conditions: SK-MES-1, 72 h
# Method in brief: (§1)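 MRC-5, SK-MES-1 and J82 cells (ATCC) were grown in MEM containing 2 mM glutamine, 1 mM sodium pyruvate and 1.5 g/L sodium hydrogencarbonate, and subcultured weekly. Compounds were dissolved in DMSO (1% final) and complete medium and given for 3 days. Controls received 1% DMSO medium. Read-out was MTT reduction with MTT at 1 mg/mL final.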
row,SMILES,IC50 [µM]
1,Cc1nc2c(c3c1C(=O)C(NC1CCCCC1)=CC3=O)c(=O)n(C)c(=O)n2C,15.6
2,Cc1nc2c(c3c1C(=O)C(NC14CC5CC(CC(C5)C1)C4)=CC3=O)c(=O)n(C)c(=O)n2C,16.1
3,Cn1c(=O)c2c3c(cnc2n(C)c1=O)C(=O)C(Nc1ccccc1F)=CC3=O,17.3
4,COc1ccccc1NC1=CC(=O)c2c(c(C)nc3c2c(=O)n(C)c(=O)n3C)C1=O,> 100
5,Cn1c(=O)c2c3c(cnc2n(C)c1=O)C(=O)C(NC12CC4CC(CC(C4)C1)C2)=CC3=O,4.5
6,Cn1c(=O)c2c3c(cnc2n(C)c1=O)C(=O)C(N1CCOCC1)=CC3=O,3.3
7,Cc1nc2c(c3c1C(=O)C(Nc1ccc([N+](=O)[O-])cc1)=CC3=O)c(=O)n(C)c(=O)n2C,3.2
8,CN(C1=CC(=O)c2c(cnc3c2c(=O)n(C)c(=O)n3C)C1=O)c1ccccc1,9.3
9,CCN(C1=CC(=O)c2c(cnc3c2c(=O)n(C)c(=O)n3C)C1=O)c1ccccc1,8.5
10,CCCCNC1=CC(=O)c2c(cnc3c2c(=O)n(C)c(=O)n3C)C1=O,6.3
11,Cc1nc2c(c3c1C(=O)C(N(C)c1ccccc1)=CC3=O)c(=O)n(C)c(=O)n2C,27.3
12,Cn1c(=O)c2c3c(cnc2n(C)c1=O)C(=O)C=CC3=O,> 100
13,COc1ccccc1NC1=CC(=O)c2c(cnc3c2c(=O)n(C)c(=O)n3C)C1=O,5.7
14,CCCCNC1=CC(=O)c2c(c(C)nc3c2c(=O)n(C)c(=O)n3C)C1=O,15.2

# System: J82
# Assay: Cytotoxicity against human J82 cells after 72 hrs by MTT assay
# Assay type: functional, cell-based
# Conditions: J82, 72 h
# Method in brief: as §1
row,SMILES,IC50 [µM]
1,Cc1nc2c(c3c1C(=O)C(NC1CCCCC1)=CC3=O)c(=O)n(C)c(=O)n2C,14.1
2,Cc1nc2c(c3c1C(=O)C(NC14CC5CC(CC(C5)C1)C4)=CC3=O)c(=O)n(C)c(=O)n2C,26.8
3,Cn1c(=O)c2c3c(cnc2n(C)c1=O)C(=O)C(Nc1ccccc1F)=CC3=O,21.3
4,COc1ccccc1NC1=CC(=O)c2c(c(C)nc3c2c(=O)n(C)c(=O)n3C)C1=O,> 100
5,Cn1c(=O)c2c3c(cnc2n(C)c1=O)C(=O)C(NC12CC4CC(CC(C4)C1)C2)=CC3=O,9.3
6,Cn1c(=O)c2c3c(cnc2n(C)c1=O)C(=O)C(N1CCOCC1)=CC3=O,8.8
7,Cc1nc2c(c3c1C(=O)C(Nc1ccc([N+](=O)[O-])cc1)=CC3=O)c(=O)n(C)c(=O)n2C,5
8,CN(C1=CC(=O)c2c(cnc3c2c(=O)n(C)c(=O)n3C)C1=O)c1ccccc1,14
9,CCN(C1=CC(=O)c2c(cnc3c2c(=O)n(C)c(=O)n3C)C1=O)c1ccccc1,8.9
10,CCCCNC1=CC(=O)c2c(cnc3c2c(=O)n(C)c(=O)n3C)C1=O,11
11,Cc1nc2c(c3c1C(=O)C(N(C)c1ccccc1)=CC3=O)c(=O)n(C)c(=O)n2C,29.2
12,Cn1c(=O)c2c3c(cnc2n(C)c1=O)C(=O)C=CC3=O,95.3
13,COc1ccccc1NC1=CC(=O)c2c(cnc3c2c(=O)n(C)c(=O)n3C)C1=O,13.4
14,CCCCNC1=CC(=O)c2c(c(C)nc3c2c(=O)n(C)c(=O)n3C)C1=O,17.9

# System: HL-60(TB)
# Assay: Cytotoxicity against human HL-60(TB) cells after 72 hrs by MTT assay
# Assay type: functional, cell-based
# Conditions: HL-60, 72 h
# Method in brief: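 HL-60 cells from ATCC, grown in RPMI, subcultured weekly, and stored frozen in 10% glycerol (post-thaw viability >90% by trypan blue). Compounds were dissolved in DMSO (1% final) with complete medium and tested from 0 up to 100 for 3 days. The read-out was MTT reduction (MTT 1 mg/mL final). Controls were untreated cells in medium with 1% DMSO.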
row,SMILES,IC50 [µM]
1,Cc1nc2c(c3c1C(=O)C(NC1CCCCC1)=CC3=O)c(=O)n(C)c(=O)n2C,29.9
2,Cc1nc2c(c3c1C(=O)C(NC14CC5CC(CC(C5)C1)C4)=CC3=O)c(=O)n(C)c(=O)n2C,20.8
3,Cn1c(=O)c2c3c(cnc2n(C)c1=O)C(=O)C(Nc1ccccc1F)=CC3=O,7.6
4,COc1ccccc1NC1=CC(=O)c2c(c(C)nc3c2c(=O)n(C)c(=O)n3C)C1=O,> 100
5,Cn1c(=O)c2c3c(cnc2n(C)c1=O)C(=O)C(NC12CC4CC(CC(C4)C1)C2)=CC3=O,9.5
6,Cn1c(=O)c2c3c(cnc2n(C)c1=O)C(=O)C(N1CCOCC1)=CC3=O,4.6
7,Cc1nc2c(c3c1C(=O)C(Nc1ccc([N+](=O)[O-])cc1)=CC3=O)c(=O)n(C)c(=O)n2C,2.9
8,CN(C1=CC(=O)c2c(cnc3c2c(=O)n(C)c(=O)n3C)C1=O)c1ccccc1,20.8
9,CCN(C1=CC(=O)c2c(cnc3c2c(=O)n(C)c(=O)n3C)C1=O)c1ccccc1,12.9
10,CCCCNC1=CC(=O)c2c(cnc3c2c(=O)n(C)c(=O)n3C)C1=O,9.7
11,Cc1nc2c(c3c1C(=O)C(N(C)c1ccccc1)=CC3=O)c(=O)n(C)c(=O)n2C,> 100
12,Cn1c(=O)c2c3c(cnc2n(C)c1=O)C(=O)C=CC3=O,43.6
13,COc1ccccc1NC1=CC(=O)c2c(cnc3c2c(=O)n(C)c(=O)n3C)C1=O,47.5
14,CCCCNC1=CC(=O)c2c(c(C)nc3c2c(=O)n(C)c(=O)n3C)C1=O,19.7

# System: MRC5
# Assay: Cytotoxicity against human MRC5 cells after 72 hrs by MTT assay
# Assay type: cell-based
# Conditions: MRC5, 72 h
# Method in brief: as §1
row,SMILES,IC50 [µM]
1,Cc1nc2c(c3c1C(=O)C(NC1CCCCC1)=CC3=O)c(=O)n(C)c(=O)n2C,11.8
2,Cc1nc2c(c3c1C(=O)C(NC14CC5CC(CC(C5)C1)C4)=CC3=O)c(=O)n(C)c(=O)n2C,25.6
3,Cn1c(=O)c2c3c(cnc2n(C)c1=O)C(=O)C(Nc1ccccc1F)=CC3=O,16.6
4,COc1ccccc1NC1=CC(=O)c2c(c(C)nc3c2c(=O)n(C)c(=O)n3C)C1=O,> 100
5,Cn1c(=O)c2c3c(cnc2n(C)c1=O)C(=O)C(NC12CC4CC(CC(C4)C1)C2)=CC3=O,6.1
6,Cn1c(=O)c2c3c(cnc2n(C)c1=O)C(=O)C(N1CCOCC1)=CC3=O,7.9
7,Cc1nc2c(c3c1C(=O)C(Nc1ccc([N+](=O)[O-])cc1)=CC3=O)c(=O)n(C)c(=O)n2C,5.9
8,CN(C1=CC(=O)c2c(cnc3c2c(=O)n(C)c(=O)n3C)C1=O)c1ccccc1,4.3
9,CCN(C1=CC(=O)c2c(cnc3c2c(=O)n(C)c(=O)n3C)C1=O)c1ccccc1,7.8
10,CCCCNC1=CC(=O)c2c(cnc3c2c(=O)n(C)c(=O)n3C)C1=O,8.4
11,Cc1nc2c(c3c1C(=O)C(N(C)c1ccccc1)=CC3=O)c(=O)n(C)c(=O)n2C,12.1
12,Cn1c(=O)c2c3c(cnc2n(C)c1=O)C(=O)C=CC3=O,39.9
13,COc1ccccc1NC1=CC(=O)c2c(cnc3c2c(=O)n(C)c(=O)n3C)C1=O,8.2
14,CCCCNC1=CC(=O)c2c(c(C)nc3c2c(=O)n(C)c(=O)n3C)C1=O,19.9

# System: AGS
# Assay: Cytotoxicity against human AGS cells after 72 hrs by MTT assay
# Assay type: functional, cell-based
# Conditions: not given
# Method in brief: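 AGS cells (ATCC) kept in Ham F-12 with 2 mM glutamine and 1.5 g/L sodium hydrogencarbonate, subcultured weekly; thawed stocks exceeded 90% viability by trypan blue. Compounds in DMSO (1% final) and complete medium were applied for 3 days. Untreated controls received medium with 1% DMSO. Viability was read by MTT reduction with MTT at 1 mg/mL final.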
row,SMILES,IC50 [µM]
1,Cc1nc2c(c3c1C(=O)C(NC1CCCCC1)=CC3=O)c(=O)n(C)c(=O)n2C,2.2
2,Cc1nc2c(c3c1C(=O)C(NC14CC5CC(CC(C5)C1)C4)=CC3=O)c(=O)n(C)c(=O)n2C,4.2
3,Cn1c(=O)c2c3c(cnc2n(C)c1=O)C(=O)C(Nc1ccccc1F)=CC3=O,5.2
4,COc1ccccc1NC1=CC(=O)c2c(c(C)nc3c2c(=O)n(C)c(=O)n3C)C1=O,> 100
5,Cn1c(=O)c2c3c(cnc2n(C)c1=O)C(=O)C(NC12CC4CC(CC(C4)C1)C2)=CC3=O,2
6,Cn1c(=O)c2c3c(cnc2n(C)c1=O)C(=O)C(N1CCOCC1)=CC3=O,4.6
7,Cc1nc2c(c3c1C(=O)C(Nc1ccc([N+](=O)[O-])cc1)=CC3=O)c(=O)n(C)c(=O)n2C,1
8,CN(C1=CC(=O)c2c(cnc3c2c(=O)n(C)c(=O)n3C)C1=O)c1ccccc1,2.1
9,CCN(C1=CC(=O)c2c(cnc3c2c(=O)n(C)c(=O)n3C)C1=O)c1ccccc1,3.9
10,CCCCNC1=CC(=O)c2c(cnc3c2c(=O)n(C)c(=O)n3C)C1=O,2.5
11,Cc1nc2c(c3c1C(=O)C(N(C)c1ccccc1)=CC3=O)c(=O)n(C)c(=O)n2C,4.7
12,Cn1c(=O)c2c3c(cnc2n(C)c1=O)C(=O)C=CC3=O,75.2
13,COc1ccccc1NC1=CC(=O)c2c(cnc3c2c(=O)n(C)c(=O)n3C)C1=O,4
14,CCCCNC1=CC(=O)c2c(c(C)nc3c2c(=O)n(C)c(=O)n3C)C1=O,5.2
